Tests used:
[1] = Cytotoxicity against human H1HeLa cells assessed as reduction in cell viability after 3 days by MTT assay; format: cell-based, H1-HeLa
rhinovirus B14 = assay: Antiviral activity against Human rhinovirus B14 infected in human H1HeLa cells assessed as inhibition of viral replication after 3 days by MTT assay; format: functional, organism-based; details: Rhinovirus B, H1-HeLa, 72 h
Procedure, shortened: (§1)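 Anti-rhinovirus EC50 against hRV-B14, -A21 and -A71 determined in H1HeLa cells. Read-out is MTT cell viability. EC50 is the concentration that inhibits viral replication by 50%. Pleconaril serves as reference.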

rhinovirus A21 = assay: Antiviral activity against Human rhinovirus A21 infected in human H1HeLa cells assessed as inhibition of viral replication after 3 days by MTT assay; format: functional, organism-based; details: Rhinovirus A, H1-HeLa, 72 h; procedure, shortened: as §1
[2] = Antiviral activity against Human rhinovirus A71 infected in human H1HeLa cells assessed as inhibition of viral replication after 3 days by MTT assay; format: functional, cell-based; details: Rhinovirus A, H1-HeLa, 72 h; procedure, shortened: as §1
[3] = Metabolic stability in rat liver microsomes assessed as parent compound remaining at 1 uM after 30 mins in presence of NADPH by LC/MS/MS analysis; format: ADME, microsome; details: read-out: Stability
Procedure, shortened: (§2)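 Phase I metabolic stability in rat or human liver microsomes, reported as % parent remaining after 30 min. Buspirone serves as reference. Values are mean ± SD of at least three independent experiments.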

[4] = Metabolic stability in human liver microsomes assessed as parent compound remaining at 1 uM after 30 mins in presence of NADPH by LC/MS/MS analysis; format: ADME, microsome; details: read-out: Stability; procedure, shortened: as §2
[5] = Cmax in Sprague-Dawley rat at 10 mg/kg, po by LC/MS/MS analysis; format: ADME, organism-based; parameters: dose 10 mg/kg, route oral; details: in vivo
Procedure, shortened: (§3)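 Male Sprague–Dawley rats, n = 3, given 5 mg·kg–1 intravenously or 10 mg·kg–1 orally. Plasma deproteinized in acetonitrile and assayed by LC–MS/MS. Parameters derived from concentration–time data by noncompartmental analysis. Values reported as mean ± standard deviation.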

[6] = Terminal half life in Sprague-Dawley rat at 5 mg/kg, iv by LC/MS/MS analysis; format: ADME, organism-based; details: in vivo, read-out: beta t1/2 (converted); procedure, shortened: as §3
[7] = AUCt in Sprague-Dawley rat at 5 mg/kg, iv by LC/MS/MS analysis; format: ADME, organism-based; details: in vivo; procedure, shortened: as §3
[8] = AUC (infinity) in Sprague-Dawley rat at 5 mg/kg, iv by LC/MS/MS analysis; format: ADME, organism-based; parameters: dose 5 mg/kg, route intravenous, time infinity; details: in vivo; procedure, shortened: as §3
[9] = Clearance in Sprague-Dawley rat at 5 mg/kg, iv by LC/MS/MS analysis; format: ADME, organism-based; details: in vivo; procedure, shortened: as §3
[10] = Volume of distribution at steady state in Sprague-Dawley rat at 5 mg/kg, iv by LC/MS/MS analysis; format: ADME, organism-based; details: in vivo, read-out: Vdss; procedure, shortened: as §3
[11] = Tmax in Sprague-Dawley rat at 10 mg/kg, po by LC/MS/MS analysis; format: ADME, organism-based; details: in vivo; procedure, shortened: as §3
[12] = Terminal half life in Sprague-Dawley rat at 10 mg/kg, po by LC/MS/MS analysis; format: ADME, organism-based; details: in vivo, read-out: beta t1/2 (converted); procedure, shortened: as §3
[13] = AUCt in Sprague-Dawley rat at 10 mg/kg, po by LC/MS/MS analysis; format: ADME, organism-based; details: in vivo; procedure, shortened: as §3
[14] = AUC (infinity) in Sprague-Dawley rat at 10 mg/kg, po by LC/MS/MS analysis; format: ADME, organism-based; parameters: dose 10 mg/kg, time infinity, route oral; details: in vivo; procedure, shortened: as §3
[15] = Oral bioavailability in Sprague-Dawley rat at 10 mg/kg by LC/MS/MS analysis; format: ADME, organism-based; details: in vivo; procedure, shortened: as §3

Compound	CC50 at 72 h [1]	EC50 (rhinovirus B14)	EC50 (rhinovirus A21)	EC50 [2]	other results
CNC(=O)c1cc(Oc2ccc3c(C)c(-c4noc(C(F)(F)F)n4)sc3c2)ccn1	> 100000 nM	2000 nM	990 nM	300 nM	
O=C1CC2(CCCC2)CC(=O)N1CCCCN1CCN(c2ncccn2)CC1 [BUSPIRONE]					remaining at 0.5 h, 1 µM [3]: 0.1%; remaining at 0.5 h, 1 µM [4]: 3.5%
CNC(=O)c1cc(Oc2ccc(-c3noc(C(C)C)n3)nc2)ccn1	> 100000 nM	11500 nM	39100 nM	6700 nM	
CNC(=O)c1cc(Oc2ccc3c(C)c(-c4noc(C)n4)sc3c2)ccn1	> 100000 nM	650 nM	59 nM	61 nM	
CNC(=O)c1cc(Oc2ccc3c(C)c(C(=O)OC(C)C)sc3c2)ccn1					remaining at 0.5 h, 1 µM [3]: 1%; remaining at 0.5 h, 1 µM [4]: 42.7%
CNC(=O)c1cc(Oc2ccc(-c3noc(COC)n3)cc2)ccn1	63400 nM	8300 nM	2100 nM	1700 nM	
CNC(=O)c1cc(Oc2ccc(-c3noc(C4CC4)n3)cc2)ccn1	32300 nM	520 nM	400 nM	50 nM	
CCc1nc(-c2ccc(Oc3ccnc(C(=O)NC)c3)cc2)no1	43700 nM	1100 nM	130 nM	31 nM	
CNC(=O)c1cc(Oc2ccc(-c3noc(C)n3)cc2)ccn1	> 100000 nM	33700 nM	8700 nM	1600 nM	
CNC(=O)c1cc(Oc2ccc(-c3noc(C4CC4)n3)cc2C)ccn1	20000 nM	340 nM	400 nM	12 nM	
CNC(=O)c1cc(Oc2ccc3c(C)c(-c4noc(C5CC5)n4)sc3c2)ccn1	6800 nM	470 nM	60 nM	31 nM	
CNC(=O)c1cc(Oc2cccc(-c3noc(CC(C)C)n3)c2)ccn1	19100 nM	> 19100 nM	2700 nM	370 nM	
CNC(=O)c1cc(Oc2ccc3cc(-c4noc(C)n4)ccc3c2)ccn1	6900 nM	1700 nM	110 nM	8.4 nM	
CNC(=O)c1cc(Oc2cccc(-c3noc(C(C)C)n3)c2)ccn1	54200 nM	12800 nM	2100 nM	150 nM	
CNC(=O)c1cc(Oc2c(C)cc(-c3noc(C(C)C)n3)cc2C)ccn1	7400 nM	300 nM	69 nM	11 nM	remaining at 0.5 h, 1 µM [3]: 37.1%; remaining at 0.5 h, 1 µM [4]: 61.1%
Cc1cc(-c2noc(C(C)C)n2)ccc1Oc1ccnc(C(=O)N(C)C)c1	1400 nM	490 nM	> 1400 nM	> 1400 nM	
CNC(=O)c1cc(Oc2ccc3c(C)c(-c4noc(C(C)C)n4)sc3c2)ccn1	5500 nM	73 nM	300 nM	13 nM	remaining at 0.5 h, 1 µM [3]: 99.2%; remaining at 0.5 h, 1 µM [4]: 69.8%
CC(C)c1nc(-c2ccc(Oc3ccnc(C(=O)N(C)C)c3)cc2)no1	9000 nM	280 nM	> 9000 nM	> 9000 nM	
CNC(=O)c1cc(Oc2ccc(-c3noc(CC(C)C)n3)cc2)ccn1	23400 nM	> 23400 nM	2200 nM	340 nM	
CCc1nc(-c2sc3cc(Oc4ccnc(C(=O)NC)c4)ccc3c2C)no1	5200 nM	430 nM	77 nM	14 nM	
Cc1cc(-c2noc(C(C)C)n2)cc(C)c1Oc1ccnc(C(=O)N(C)C)c1	1800 nM	> 1800 nM	> 1800 nM	> 1800 nM	
CNC(=O)c1cc(Oc2ccc(-c3noc(C(C)C)n3)c(C)c2)ccn1	30500 nM	66 nM	22 nM	3.7 nM	Cmax [5]: 3900 ng/mL; remaining at 0.5 h, 1 µM [3]: 59.6%; remaining at 0.5 h, 1 µM [4]: 40.7%; half-life [6]: 4.6 h; AUC(0-t) [7]: 31300 ng·h/mL; AUC(0-inf) [8]: 31800 ng·h/mL; clearance [9]: 2.63 mL/min/kg; Vd [10]: 0.611 L/kg; Tmax [11]: 2.7 h; half-life [12]: 3.2 h; AUC(0-t) [13]: 17400 ng·h/mL; AUC(0-inf) [14]: 17400 ng·h/mL; bioavailability [15]: 27.8%
CNC(=O)c1cc(Oc2ccc(-c3noc(C(F)(F)F)n3)cc2)ccn1	35000 nM	9300 nM	> 35000 nM	1600 nM	
CNC(=O)c1cc(Oc2cccc(-c3noc(COC)n3)c2)ccn1	> 100000 nM	> 100000 nM	40300 nM	2000 nM	
CNC(=O)c1cc(Oc2ccc(-c3noc(C(C)C)n3)cc2C)ccn1	8900 nM	73 nM	29 nM	2.5 nM	remaining at 0.5 h, 1 µM [3]: 35.1%; remaining at 0.5 h, 1 µM [4]: 9.9%
CNC(=O)c1cc(Oc2ccc(-c3noc(C(C)C)n3)cc2)ccn1	16100 nM	73 nM	380 nM	34 nM	
CCc1nc(-c2ccc(Oc3ccnc(C(=O)NC)c3)c(C)c2)no1	25200 nM	390 nM	230 nM	3.9 nM	
Cc1cc(CCCOc2c(C)cc(-c3noc(C(F)(F)F)n3)cc2C)on1 [PLECONARIL]		92 nM		9.4 nM	

From ChEMBL document CHEMBL4196116, “3-Aryl-1,2,4-oxadiazole Derivatives Active Against Human Rhinovirus” (ACS Med Chem Lett, 2018)
